Assay results as given in ChEMBL document CHEMBL4513216, “Probing the Open Global Health Chemical Diversity Library for Multistage-Active Starting Points for Next-Generation Antimalarials” (ACS Infect Dis, 2020).

Assay: Toxicity liver stage against HepG2, at 10uM
Assay type: cell-based
Design: test concentration 10 uM, cell line HepG2-A16-CD81EGFP
Conditions: human, HepG2-A16-CD81EGFP cells; read-out: INHIBITION
Outline: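 Uninfected HepG2-A16-CD81EGFP cells, 3 × 10^3 per well, 1536-well, plated on prespotted compound at 10 μM final, parasite-free screening media added to match infected plates; puromycin 10 μM positive, DMSO 0.5% negative; run in parallel with 48 h PbLuc assay at 37 °C, 5% CO2; viability by CellTiter-Glo luminescence, normalized to controls.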

Compound	cytotoxicity at 10 µM
CCc1c(C)nc2n(c1=O)CC(C(=O)Nc1ncccc1C)CS2 (stereo not given)	7.14%
CCCNC(=O)c1nc2c(o1)CN(c1ncccn1)C2	1.95%
O=C(NC[C@H]1OC[C@@H]2CCN(c3ccccn3)C[C@@H]21)c1ccco1	1.32%
CC(C)CNC(=O)c1nc2c(s1)CCN(C(=O)c1ccc(Cl)cc1)CC2	7.4%
C[C@H]1C[C@@H]2CCN(C(=O)c3ccccn3)C[C@H]2O1	4.17%
C[C@@H]1C[C@H]2CN(C(=O)c3ccncn3)C[C@H]2O1	0.748%
CC(C)CC(=O)N1CC[C@H]2C[C@H](c3nccs3)O[C@@H]2C1	-0.966%
O=C(c1cc(-n2cnnn2)ccc1Cl)N1CCCCCC1	5.56%
CCN(CC)CCNC(=O)c1ccn(COc2cc(C)cc(C)c2)n1	4.36%
CC(=O)N1CCC(c2c(CN(C)C)cnc3cc(C)nn23)CC1	2.54%
Cc1noc(C)c1CC(=O)N1CCCC(Cc2ccccn2)C1 (stereo not given)	4.75%
CC(C)CC(=O)N1CCCC1c1cc(CO)[nH]n1 (stereo not given)	3.05%
O=C(c1ccccc1)N1CC2(CCNC2)OCc2ccccc21 (stereo not given)	13%
COc1cccc(CNCCc2cccc(C(N)=O)c2)c1	9.83%
CCOc1ccc(NC(=O)c2cc(C)c(C)o2)cc1CO	3.78%
CC(C)N(CC(=O)Nc1cccc(C(=O)N(C)C)c1)C1CC1	-4.81%
COc1cccc(COCC(=O)NC(C(N)=O)c2ccccc2F)c1 (stereo not given)	-4.55%
O=C(Nc1cccc(F)c1)N1CCN(Cc2noc(C3CC3)n2)CC1	3.8%
CC(=O)N(C)CC(=O)NC1(c2ccc(F)cc2)CCCC1	0.747%
CN(CC(O)COc1ccc(C(F)(F)F)cc1)C(=O)Nc1nncs1 (stereo not given)	-11.1%
COc1ccccc1N1CCCC(Nc2nccnc2C#N)C1 (stereo not given)	18.3%
CCC(CNC(=O)c1nc(=O)[nH][nH]1)Oc1ccccc1C(F)(F)F (stereo not given)	1.45%
O=c1oc(-c2ccc(F)cc2)nn1CCc1ccccn1	-5.65%

Compound	cytotoxicity at 10 µM
O=C(c1ccccn1)N(CCO)Cc1cc(Br)ccc1F	9.91%
Cc1ccc(NC(=O)NCCc2ccncc2C)c(N(C)C)n1	12.9%
Cc1ccc(NS(=O)(=O)c2cc(C(=O)O)oc2C)c(Br)c1	1.83%
CN(C)C(=O)c1cc(NC(=O)N2CCCC(C(F)(F)F)C2)ccn1 (stereo not given)	-3.58%
CC1(C)Cc2nc(C(C)(C)C)ncc2C(NC(=O)Cc2nnn[nH]2)C1 (stereo not given)	-3.67%
CCN(Cc1ccc(-c2ccccn2)cc1)C1CCS(=O)(=O)C1 (stereo not given)	-9.25%
COCCNc1nc2c(c(NCc3cnc(C)c(C)c3)n1)CCNCC2	-1.22%
O=C(c1cnc(C2CC2)nc1O)N1CCN(Cc2ccccc2F)CC1	-1.83%
CC(C)n1ccc(CN2CCN(c3cc(NC4CC4)nc(N)n3)CC2)c1	-1.45%
CCC(=O)NCc1ccc(N2CCCCC2)cc1	-6.89%
O=C(NCc1csc(Br)c1)N1CCC(O)CC1	-11.8%
CN1CC(C(=O)NCc2ccnc(-n3cccn3)c2)CC1=O (stereo not given)	-0.867%
Cc1nc(C)n(CC2CN(CCOCC(F)(F)F)CCO2)n1 (stereo not given)	-1.95%
Cc1cc(NC(=O)NCc2cccnc2OC(C)C)n(C)n1	3.2%
Cc1ncsc1CN1Cc2cnn(C)c2C(COCC2CC2)C1 (stereo not given)	3.04%
O=C(NCc1cncc2c1CCN(CC1CCOC1)C2)c1ccno1 (stereo not given)	13%
Cc1cccc(CN2CC[C@H]3[C@H]2CCN3C(=O)c2cnn(C)c2)n1	14.4%
c1cncc(CO[C@H]2CO[C@@]3(CCN(Cc4ccoc4)C3)C2)c1	-3.24%
O=C1COC2(CCN(Cc3ccoc3)CC2)CN1	-11.3%
CN1CCCCC12CCN(c1nncs1)CC2	6.89%
O=C(N[C@@H]1CN(Cc2cccs2)[C@@H]2COC[C@@H]21)C1CCC1	9.34%
Cc1cc(CN2CC[C@H]3OCC[C@@]3(C(=O)NCc3ccco3)C2)no1	6.73%
